Experimental findings from ChEMBL document CHEMBL3758162, “Synthesis, biological characterization and molecular modeling insights of spirochromanes as potent HDAC inhibitors” (Eur J Med Chem, 2016) are described below.

Bounds are passed on as bounds.

The nature of data set [1]: (§1) Metabolic stability in human liver microsomes assessed as compound remaining at 1 uM preincubated for 10 mins measured after 30 mins by LC-MS/MS analysis. The conditions noted are these: liver microsomes, read-out: Stability. It counts as ADME. The procedure, abridged: (§2)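 Compound at 1 µM pre-incubated 10 min at 37 °C in potassium phosphate buffer pH 7.4 with 0.5 mg/mL mouse or human hepatic microsomes. Parent quantified by LC-MS/MS (ESI+, MRM, verapamil internal standard). % remaining = peak area at 30 min / area at 0 min × 100; n≥2, mean.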

In another data set the target is CYP3A4 (Homo sapiens, UniProt P08684). In words: Inhibition of human CYP3A4 using 7-benzyloxy-4-(trifluoromethyl)-coumarin as substrate at 10 uM after 30 mins by fluorimetric analysis. It counts as ADME. To be noted: probe 7-benzyloxy-4-(trifluoromethyl)-coumarin. The procedure, abridged:
(§3)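 Test compounds at 10 µM in potassium phosphate buffer pH 7.4 with NADPH regenerating system (final 1.3 mM NADP⁺, 3.3 mM glucose 6-phosphate, 0.4 U/ml G6PDH); reaction started at 37 °C by adding Supersomes isoenzyme plus substrate. Enzyme and substrate amounts: CYP1A2 0.5 pmol, 5 µM CEC; CYP2C19 0.5 pmol, 25 µM CEC; CYP3A4 1 pmol, 50 µM BFC; CYP2D6 1.5 pmol, 1.5 µM AMMC. Stopped with acetonitrile/Tris base; fluorescence read; % inhibition versus enzyme without inhibitor; n≥2, mean.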

Data set [2] in a line: Metabolic stability in mouse liver microsomes assessed as compound remaining at 1 uM preincubated for 10 mins measured after 30 mins by LC-MS/MS analysis. The conditions noted are these: liver microsomes, read-out: Stability. It counts as ADME. The procedure, abridged:
as §2

A further data set deals with CYP2C19 (Homo sapiens, UniProt P33261). The data set can be described thus: Inhibition of human CYP2C19 using 3-cyano-7-ethoxycoumarin as substrate at 10 uM after 30 mins by fluorimetric analysis. It counts as ADME. The conditions noted are these: probe 3-cyano-7-ethoxycoumarin. The procedure, abridged:
as §3

For another data set, the target named is T1, CYP1A2 (Homo sapiens, UniProt P05177).
T1 sequence (P05177 whole entry): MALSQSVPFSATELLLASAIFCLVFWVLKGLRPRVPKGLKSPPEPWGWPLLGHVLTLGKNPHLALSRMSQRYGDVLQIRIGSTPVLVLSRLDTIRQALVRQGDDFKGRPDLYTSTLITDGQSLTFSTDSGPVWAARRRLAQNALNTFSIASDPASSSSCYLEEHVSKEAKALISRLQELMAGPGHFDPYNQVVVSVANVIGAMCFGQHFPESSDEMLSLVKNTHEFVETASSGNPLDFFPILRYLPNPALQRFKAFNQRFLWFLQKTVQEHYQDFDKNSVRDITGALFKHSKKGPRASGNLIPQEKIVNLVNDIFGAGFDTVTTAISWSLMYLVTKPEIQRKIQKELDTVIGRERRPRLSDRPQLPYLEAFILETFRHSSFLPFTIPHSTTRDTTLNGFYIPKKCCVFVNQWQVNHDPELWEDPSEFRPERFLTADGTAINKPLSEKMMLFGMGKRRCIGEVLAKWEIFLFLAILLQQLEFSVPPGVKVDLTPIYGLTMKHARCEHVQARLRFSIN
In words: Inhibition of human CYP1A2 using 3-cyano-7-ethoxycoumarin as substrate at 10 uM after 15 mins by fluorimetric analysis. The conditions noted are these: probe 3-cyano-7-ethoxycoumarin. It is filed as ADME. The procedure, abridged: as §3

The target of a further data set is CYP2D6 (Homo sapiens, UniProt P10635). The data set can be described thus: Inhibition of human CYP2D6 using 3-[2-(N,N-diethyl-N-methylamino)ethyl]-7-methoxy-4-methylcoumarin as substrate at 10 uM after 30 mins by fluorimetric analysis. It is filed as ADME. The procedure, abridged:
as §3

Data set [3] addresses T2, Histone deacetylase 2 (Homo sapiens, UniProt Q92769). In words: Inhibition of recombinant human HDAC2 after 15 mins by fluorescence assay. An outline of the steps: (§4)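 Recombinant human HDAC2, 3 or 6 (20, 6 and […] respectively) diluted in assay buffer with inhibitor and 25 µM fluorogenic acetyl-lysine substrate; 15 min at room temperature, then developer 10 min; fluorescence read. Concentration–inhibition data fitted by non-linear regression to give IC50; replicates n≥2, mean shown.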

Data set [4] has as its target T3, Histone deacetylase 3 (Homo sapiens, UniProt O15379). The data set can be described thus: Inhibition of recombinant human HDAC3 after 15 mins by fluorescence assay. An outline of the steps:
as §4

For data set [5], the target named is T4, Protein deacetylase HDAC6 (Homo sapiens, UniProt Q9UBN7).
T4 sequence (Q9UBN7 whole entry): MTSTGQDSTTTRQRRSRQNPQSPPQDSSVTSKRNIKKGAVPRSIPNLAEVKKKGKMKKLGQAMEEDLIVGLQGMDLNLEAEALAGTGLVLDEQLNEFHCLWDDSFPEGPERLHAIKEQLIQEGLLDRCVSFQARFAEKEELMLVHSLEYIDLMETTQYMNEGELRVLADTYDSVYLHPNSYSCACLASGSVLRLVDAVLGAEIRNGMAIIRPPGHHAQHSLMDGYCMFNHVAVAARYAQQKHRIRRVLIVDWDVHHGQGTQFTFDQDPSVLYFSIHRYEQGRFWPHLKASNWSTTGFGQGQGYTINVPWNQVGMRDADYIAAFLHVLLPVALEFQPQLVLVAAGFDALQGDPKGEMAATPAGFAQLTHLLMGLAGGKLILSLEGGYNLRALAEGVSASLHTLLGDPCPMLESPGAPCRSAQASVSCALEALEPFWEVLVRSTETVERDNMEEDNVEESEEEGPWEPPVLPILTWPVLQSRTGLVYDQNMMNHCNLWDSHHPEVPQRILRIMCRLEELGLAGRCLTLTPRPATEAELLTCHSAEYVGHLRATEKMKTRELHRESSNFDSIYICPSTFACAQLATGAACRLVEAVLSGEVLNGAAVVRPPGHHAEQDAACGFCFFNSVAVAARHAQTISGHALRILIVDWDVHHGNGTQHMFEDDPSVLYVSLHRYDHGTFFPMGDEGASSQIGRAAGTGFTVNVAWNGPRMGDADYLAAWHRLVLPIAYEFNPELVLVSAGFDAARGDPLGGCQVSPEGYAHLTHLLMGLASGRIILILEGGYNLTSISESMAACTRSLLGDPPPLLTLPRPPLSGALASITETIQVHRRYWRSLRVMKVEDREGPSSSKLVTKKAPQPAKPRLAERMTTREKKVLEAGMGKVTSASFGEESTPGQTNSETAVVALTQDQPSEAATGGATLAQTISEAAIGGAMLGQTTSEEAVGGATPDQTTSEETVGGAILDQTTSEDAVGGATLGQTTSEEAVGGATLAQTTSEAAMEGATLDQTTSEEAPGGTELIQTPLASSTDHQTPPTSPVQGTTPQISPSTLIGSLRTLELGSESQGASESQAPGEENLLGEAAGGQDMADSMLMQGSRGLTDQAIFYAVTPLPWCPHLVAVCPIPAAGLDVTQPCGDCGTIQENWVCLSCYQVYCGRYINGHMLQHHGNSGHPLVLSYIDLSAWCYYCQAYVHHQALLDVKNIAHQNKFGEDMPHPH
In words: Inhibition of recombinant human HDAC6 after 15 mins by fluorescence assay. An outline of the steps:
as §4

The test system of a further data set is Liver microsome. The data set is described as §1. It is filed as ADME. To be noted: microsomes, 0.5 h, 1 µM. An outline of the steps:
as §2

Data set [6] addresses T3, Histone deacetylase 3. In words: Inhibition of HDAC3 (unknown origin).
Data set [7] can be described thus: Solubility of the compound at pH 4.5. The conditions noted are these: buffer. It is filed as physicochemical.
For a further data set, the target named is Histone deacetylase. In words: Inhibition of HDAC in human HeLa cells nuclear extract using Fluor de lys as substrate after 15 mins by fluorometric analysis. It is filed as cell-based.
For data set [8], the target named is T2, Histone deacetylase 2. In words: Inhibition of HDAC2 (unknown origin).
Data set [9] addresses T4, Protein deacetylase HDAC6. In words: Inhibition of HDAC6 (unknown origin).
In another data set the test system is A549. The data set can be described thus: Antiproliferative activity against human A549 cells assessed as cell viability after 72 hrs by CellTitre-Glo luminescent assay. It counts as functional, cell-based. To be noted: Homo sapiens, A549, 72 h.
Data set [10] is described as follows: Antiproliferative activity against human HCT116 cells assessed as cell viability after 72 hrs by CellTitre-Glo luminescent assay. It is filed as functional, cell-based, HCT-116. The conditions noted are these: Homo sapiens, HCT-116, 72 h.
A further data set concerns K562. The data set can be described thus: Antiproliferative activity against human K562 cells assessed as cell viability after 72 hrs by CellTitre-Glo luminescent assay. The conditions noted are these: k562. It is filed as functional, cell-based.

For orientation: inhibition means the relative decrease from the control value, in per cent. Low values mean little suppression, high ones strong suppression. By IC50 is commonly meant the concentration that inhibits the measured activity by half. As usually defined, the solubility is the dissolved amount per volume that the medium holds. A high value points to much dissolved substance.

CYP2D6, sequence (P10635 whole entry): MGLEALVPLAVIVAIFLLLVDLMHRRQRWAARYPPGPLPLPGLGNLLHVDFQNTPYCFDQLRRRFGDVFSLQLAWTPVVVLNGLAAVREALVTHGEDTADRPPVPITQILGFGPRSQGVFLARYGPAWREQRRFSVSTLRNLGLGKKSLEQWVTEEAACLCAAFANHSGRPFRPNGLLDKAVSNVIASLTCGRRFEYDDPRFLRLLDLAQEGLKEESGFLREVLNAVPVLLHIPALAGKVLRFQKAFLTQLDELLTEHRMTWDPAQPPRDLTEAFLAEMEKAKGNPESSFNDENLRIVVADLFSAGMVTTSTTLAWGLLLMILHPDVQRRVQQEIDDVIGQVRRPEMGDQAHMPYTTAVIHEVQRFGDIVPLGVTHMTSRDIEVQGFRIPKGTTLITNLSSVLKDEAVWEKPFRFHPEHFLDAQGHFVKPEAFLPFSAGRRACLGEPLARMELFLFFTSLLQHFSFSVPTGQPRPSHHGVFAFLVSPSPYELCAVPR
CYP2C19, sequence (P33261 whole entry): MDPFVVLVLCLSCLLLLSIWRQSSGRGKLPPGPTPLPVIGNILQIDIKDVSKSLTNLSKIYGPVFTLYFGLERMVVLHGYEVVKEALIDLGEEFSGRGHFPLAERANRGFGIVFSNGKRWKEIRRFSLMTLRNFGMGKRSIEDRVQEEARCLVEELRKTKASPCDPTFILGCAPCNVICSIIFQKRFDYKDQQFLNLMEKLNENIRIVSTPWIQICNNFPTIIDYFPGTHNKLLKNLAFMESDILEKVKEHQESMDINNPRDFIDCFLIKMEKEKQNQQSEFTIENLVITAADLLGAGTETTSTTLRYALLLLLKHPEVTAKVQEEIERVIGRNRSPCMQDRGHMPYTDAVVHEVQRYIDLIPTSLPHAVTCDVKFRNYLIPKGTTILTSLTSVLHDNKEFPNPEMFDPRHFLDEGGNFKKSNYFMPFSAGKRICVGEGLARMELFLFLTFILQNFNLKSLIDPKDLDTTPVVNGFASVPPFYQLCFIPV
CYP3A4, sequence (P08684 whole entry): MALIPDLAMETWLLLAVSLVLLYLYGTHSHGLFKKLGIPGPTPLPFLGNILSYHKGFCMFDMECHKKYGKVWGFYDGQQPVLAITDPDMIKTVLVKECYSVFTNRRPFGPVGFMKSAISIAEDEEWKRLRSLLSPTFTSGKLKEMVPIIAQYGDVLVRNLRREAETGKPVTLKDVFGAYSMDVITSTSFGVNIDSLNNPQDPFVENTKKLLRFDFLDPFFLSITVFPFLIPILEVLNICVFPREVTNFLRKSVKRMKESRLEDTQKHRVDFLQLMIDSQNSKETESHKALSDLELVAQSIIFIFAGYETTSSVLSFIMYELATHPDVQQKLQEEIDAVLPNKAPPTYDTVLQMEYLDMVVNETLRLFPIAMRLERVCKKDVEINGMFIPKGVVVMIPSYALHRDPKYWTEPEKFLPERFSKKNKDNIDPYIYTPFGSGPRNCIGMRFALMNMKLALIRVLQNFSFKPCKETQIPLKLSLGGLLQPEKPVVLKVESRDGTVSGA
T2 sequence (Q92769 whole entry): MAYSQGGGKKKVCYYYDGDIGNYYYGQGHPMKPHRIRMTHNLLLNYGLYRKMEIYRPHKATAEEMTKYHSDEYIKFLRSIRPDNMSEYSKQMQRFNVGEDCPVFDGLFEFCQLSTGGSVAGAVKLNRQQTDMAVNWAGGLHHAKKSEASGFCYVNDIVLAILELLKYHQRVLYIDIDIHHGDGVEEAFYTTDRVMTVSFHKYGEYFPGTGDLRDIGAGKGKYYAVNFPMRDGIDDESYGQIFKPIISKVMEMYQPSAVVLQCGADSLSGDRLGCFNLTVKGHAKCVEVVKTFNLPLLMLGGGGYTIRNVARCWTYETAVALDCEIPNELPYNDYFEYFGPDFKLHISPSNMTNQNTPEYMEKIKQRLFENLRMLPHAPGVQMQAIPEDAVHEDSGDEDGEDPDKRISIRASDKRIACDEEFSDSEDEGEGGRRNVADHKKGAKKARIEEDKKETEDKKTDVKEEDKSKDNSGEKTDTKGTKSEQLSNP
T3 sequence (O15379 whole entry): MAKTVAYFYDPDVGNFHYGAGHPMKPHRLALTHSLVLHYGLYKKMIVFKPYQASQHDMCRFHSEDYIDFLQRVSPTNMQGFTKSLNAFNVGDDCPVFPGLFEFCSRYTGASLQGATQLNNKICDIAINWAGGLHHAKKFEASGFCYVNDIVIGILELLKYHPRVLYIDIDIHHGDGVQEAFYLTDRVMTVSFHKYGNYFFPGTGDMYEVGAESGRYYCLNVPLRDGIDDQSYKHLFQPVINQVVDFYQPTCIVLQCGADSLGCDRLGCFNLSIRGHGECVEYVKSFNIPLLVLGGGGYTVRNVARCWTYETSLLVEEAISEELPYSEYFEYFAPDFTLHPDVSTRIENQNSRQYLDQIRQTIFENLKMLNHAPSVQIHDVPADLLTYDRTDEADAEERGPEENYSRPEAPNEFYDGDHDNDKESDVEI

`O=C(/C=C/c1ccc2c(c1)C(=O)CC1(CCN(Cc3ccc(F)cc3)CC1)O2)NO`: the values for the remaining at 0.5 h, 1 µM in data set [1] and in data set [2] were 63% and 47%, respectively. Further, the inhibition at 0.5 h, 10 µM on CYP3A4 is 34%; on CYP2C19, 61%; on CYP2D6 it was 43%. On CYP1A2, this compound showed an inhibition at 0.25 h, 10 µM of 5%. Also, the IC50 came to 320 nM on Histone deacetylase 2 [3] and 92 nM on Histone deacetylase 3 [4].
For `O=C(/C=C/c1ccc2c(c1)C(=O)CC1(CCN(CCc3ccccc3)CC1)O2)NO`, the remaining at 0.5 h, 1 µM in data set [1] was 66%; in data set [2] it was 57%. Also, the inhibition at 0.5 h, 10 µM against CYP3A4 came out at 40%; against CYP2C19, 42%; against CYP2D6, 41%. On CYP1A2, this compound showed an inhibition at 0.25 h, 10 µM of 13%. For the same compound, the results for the IC50 (at Histone deacetylase 2 [3]; in data set [5]) were 199 nM and 138 nM, respectively.
For `O=C(/C=C/c1ccc2c(c1)C(=O)CC1(CCN(Cc3ccccc3)C1)O2)NO` (racemic), the Stability in the data set on Liver microsome is given as 24%. For the same compound, the IC50 was determined as 28 nM on Histone deacetylase 3 [6]; 52 nM against Histone deacetylase; 82 nM against Histone deacetylase 2 [8]; 123 nM in data set [9]; 389 nM in the data set with A549; 72 nM in data set [10]. The IC50 in the data set with K562 amounted to 271 nM. This compound displayed a solubility in data set [7] of more than 500 µM. In addition, the inhibition at 0.5 h, 10 µM turned out to be 69% at CYP3A4, 39% against CYP2C19 and 70% on CYP2D6. In [2], the remaining at 0.5 h, 1 µM amounted to 27%. Besides, the inhibition at 0.25 h, 10 µM against CYP1A2 came to 5%.
